Measurements published in ChEMBL document CHEMBL3046806, “Synthesis and herbicidal activity of novel 3-aminocarbonyl-2-oxazolidinethione derivatives containing a substituted pyridine ring” (2006).
The source made the active and inactive calls. The rule behind the calls is not given here.

Key:
Echinochloa crus-galli [1] = test: Herbicidal activity against Echinochloa crus-galli (barnyard grass) assessed as induction weed albinism 7 days post compound treatment; assay type: functional, organism-based
Cucumis sativus = test: Herbicidal activity against Cucumis sativus (cucumber) assessed as growth inhibition rate at 100 mg/L 7 days post compound treatment; assay type: functional; conditions: 168 h, read-out: GI
Method in brief: (§1)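 Compound dissolved in DMF and diluted to the test concentration with water containing emulsifier 0201 (anionic/nonionic surfactant, 0.1 g L-1). Seeds were sown once the agar cooled and kept at 24 ± 1 °C under 3000 lx light for 7 days. Read-out was root growth inhibition (%) versus control, in three replicates of 150 seeds per species per concentration.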

Echinochloa crus-galli [2] = test: Herbicidal activity against Echinochloa crus-galli (barnyard grass) assessed as induction of yellow symptoms of leaves 7 days post compound treatment; assay type: functional, organism-based
[3] = tested on: Brassica rapa subsp. oleifera; test: Herbicidal activity against Brassica rapa subsp. oleifera assessed as growth inhibition rate at 100 mg/L 7 days post compound treatment; assay type: functional; conditions: 168 h, read-out: GI; method in brief: as §1
Echinochloa crus-galli [4] = test: Herbicidal activity against Echinochloa crus-galli (barnyard grass) assessed as growth inhibition rate at 100 mg/L 7 days post compound treatment; assay type: functional; conditions: 168 h, read-out: GI; method in brief: as §1
Sorghum bicolor = test: Herbicidal activity against Sorghum bicolor assessed as growth inhibition rate at 100 mg/L 7 days post compound treatment; assay type: functional; conditions: 168 h, read-out: GI; method in brief: as §1
Eclipta prostrata = test: Herbicidal activity against Eclipta prostrata assessed as growth inhibition rate at 100 mg/L 7 days post compound treatment; assay type: functional; conditions: 168 h, read-out: GI; method in brief: as §1
Digitaria sanguinalis = test: Herbicidal activity against Digitaria sanguinalis (hairy crabgrass) assessed as growth inhibition rate at 100 mg/L 7 days post compound treatment; assay type: functional; conditions: 168 h, read-out: GI; method in brief: as §1

With `C[C@@H]1[C@H](c2ccncc2)OC(=S)N1C(=O)Nc1ccccc1[N+](=O)[O-]` (relative stereo) the Activity (Echinochloa crus-galli [1]) was “Active”, the inhibition of growth at 100 µg/mL (Cucumis sativus) was 20% and the Activity (Echinochloa crus-galli [2]) was “Active”. For the same compound, the inhibition of growth at 100 µg/mL [3] was 50%, the inhibition of growth at 100 µg/mL (Echinochloa crus-galli [4]) was 60% and the inhibition of growth at 100 µg/mL (Sorghum bicolor) was 70%. It also gave an inhibition of growth at 100 µg/mL (Eclipta prostrata) of 80% and an inhibition of growth at 100 µg/mL (Digitaria sanguinalis) of 70%.
In the case of `C[C@@H]1[C@H](c2ccncc2)OC(=S)N1C(=O)NC1CCCCC1` (relative stereo), the Activity (Echinochloa crus-galli [1]) is reported as “Active”, the inhibition of growth at 100 µg/mL (Cucumis sativus) is reported as 20% and the Activity (Echinochloa crus-galli [2]) is reported as “Active”. It also gave an inhibition of growth at 100 µg/mL [3] of 80%, an inhibition of growth at 100 µg/mL (Echinochloa crus-galli [4]) of 90% and an inhibition of growth at 100 µg/mL (Sorghum bicolor) of 30%. It also gave an inhibition of growth at 100 µg/mL (Eclipta prostrata) of 85% and an inhibition of growth at 100 µg/mL (Digitaria sanguinalis) of 80%.
For `CCOc1ccc([C@@H]2OC(=S)N(C(=O)Nc3ccccc3OCC)[C@@H]2C)cn1` (relative stereo), the Activity (Echinochloa crus-galli [1]) was “Active”, the inhibition of growth at 100 µg/mL (Cucumis sativus) was 0% and the Activity (Echinochloa crus-galli [2]) was “Active”. For the same compound, the inhibition of growth at 100 µg/mL [3] was 0%, the inhibition of growth at 100 µg/mL (Echinochloa crus-galli [4]) was 50% and the inhibition of growth at 100 µg/mL (Sorghum bicolor) was 0%. For the same compound, the inhibition of growth at 100 µg/mL (Eclipta prostrata) was 20% and the inhibition of growth at 100 µg/mL (Digitaria sanguinalis) was 80%.
In the case of `CCOc1ccccc1NC(=O)N1C(=S)O[C@@H](c2ccc(Cl)nc2)[C@H]1C` (relative stereo), the Activity (Echinochloa crus-galli [1]) is reported as “Active”, the inhibition of growth at 100 µg/mL (Cucumis sativus) is reported as 90% and the Activity (Echinochloa crus-galli [2]) is reported as “Active”. For the same compound, the inhibition of growth at 100 µg/mL [3] was 90%, the inhibition of growth at 100 µg/mL (Echinochloa crus-galli [4]) was 90% and the inhibition of growth at 100 µg/mL (Sorghum bicolor) was 70%. It also gave an inhibition of growth at 100 µg/mL (Eclipta prostrata) of 90% and an inhibition of growth at 100 µg/mL (Digitaria sanguinalis) of 80%.
In the case of `C[C@@H]1[C@H](c2ccc(OCC(F)(F)F)nc2)OC(=S)N1C(=O)NC1CCCCC1` (relative stereo), the Activity (Echinochloa crus-galli [1]) is reported as “Active”, the inhibition of growth at 100 µg/mL (Cucumis sativus) is reported as 40% and the Activity (Echinochloa crus-galli [2]) is reported as “Active”. It also gave an inhibition of growth at 100 µg/mL [3] of 40%, an inhibition of growth at 100 µg/mL (Echinochloa crus-galli [4]) of 80% and an inhibition of growth at 100 µg/mL (Sorghum bicolor) of 60%. The inhibition of growth at 100 µg/mL (Eclipta prostrata) was 80% and the inhibition of growth at 100 µg/mL (Digitaria sanguinalis) was 70%.
`C[C@@H]1[C@H](c2ccccn2)OC(=S)N1C(=O)NC1CCCCC1` (relative stereo) was tested, and the Activity (Echinochloa crus-galli [1]) was “Active”, the inhibition of growth at 100 µg/mL (Cucumis sativus) was 0% and the Activity (Echinochloa crus-galli [2]) was “Active”. It also gave an inhibition of growth at 100 µg/mL [3] of 0%, an inhibition of growth at 100 µg/mL (Echinochloa crus-galli [4]) of 70% and an inhibition of growth at 100 µg/mL (Sorghum bicolor) of 0%. For the same compound, the inhibition of growth at 100 µg/mL (Eclipta prostrata) was 80% and the inhibition of growth at 100 µg/mL (Digitaria sanguinalis) was 70%.
